Shown are actives, neighbours in structure and some others; about 2.2% of the full set was active somewhere.
PLK1 kinase inh: blocks human PLK1 kinase activity | P53350 | recombinant PLK1 kinase, TR-FRET peptide phosphorylation | inhibition, % at 10 µM | 97,000 compounds, 0.53% hits | AID 619;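 active = inhibition of 50% or more in the single-concentration screen; inactive = inhibition below 50%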;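 also: 0% = DMSO max control and 100% = H-89 dihydrochloride min control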
E-sel TNF inh: TNF alpha driven E-selectin expression inhibition; inhibition, % at 2 µM; HUVEC TNFa-induced E-selectin immunofluorescence, high content; 120,000 compounds, 0.71% hits;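 active = inhibition above the batch mean plus 3 SD, and confirmed as a hit on visual image review, cut at about 43% in these data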;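 also: 0% = TNF-stimulated DMSO wells and 100% = unstimulated control wells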
cytoskel mod: cytoskeleton assembly modification; HUVEC TNFa F-actin phalloidin imaging, high content; 91,000 compounds, 0.18% hits; inhibition, % at 2 µM;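 active = inhibition above the batch mean plus 3 SD and confirmed as a hit by visual image inspection, cut at about 30% in these data, passing the limit was not always enough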
PLK1 PBD inh: Plk1 (human) PBD binding inhibition; P53350; Plk1 PBD phosphopeptide binding, fluorescence polarization; inhibition, %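 (tested at about 20 µM)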; 97,000 compounds, 0.13% hits; AID 693; in the data active = inhibition above about 34%, passing the limit was not always enough
Rev-RRE block: disrupts HIV-1 Rev binding to RRE RNA | inhibition, % at 8 µM | P05866 | 97,000 compounds, 0.79% hits | Rev peptide-RRE RNA binding, FRET;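 active = inhibition above the screen-wide mean plus 3 SD, cut at about 35% in these data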;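 also: 0% = median DMSO wells and 100% = median Neomycin B control wells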
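Test system: labelled RRE RNA duplex and labelled Rev peptide. Times: 5 min compound–RNA preincubation, then 15 min with peptide, 25 °C. Doses: single-dose 8 µM. Measured by: FRET, excitation 480 nm, emission 540 nm donor and 671 nm acceptor. Measure: % inhibition of FRET ratio versus controls.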
FAK blocker: blocks human focal adhesion kinase activity; biochemical FAK kinase activity assay; inhibition, %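 (tested at 7 µM)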; 97,000 compounds, 0.84% hits; in the data active = inhibition above about 19%;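 also: 0% = DMSO and 100% = reference compound high control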
Target sequence (Q05397 whole entry, looked up): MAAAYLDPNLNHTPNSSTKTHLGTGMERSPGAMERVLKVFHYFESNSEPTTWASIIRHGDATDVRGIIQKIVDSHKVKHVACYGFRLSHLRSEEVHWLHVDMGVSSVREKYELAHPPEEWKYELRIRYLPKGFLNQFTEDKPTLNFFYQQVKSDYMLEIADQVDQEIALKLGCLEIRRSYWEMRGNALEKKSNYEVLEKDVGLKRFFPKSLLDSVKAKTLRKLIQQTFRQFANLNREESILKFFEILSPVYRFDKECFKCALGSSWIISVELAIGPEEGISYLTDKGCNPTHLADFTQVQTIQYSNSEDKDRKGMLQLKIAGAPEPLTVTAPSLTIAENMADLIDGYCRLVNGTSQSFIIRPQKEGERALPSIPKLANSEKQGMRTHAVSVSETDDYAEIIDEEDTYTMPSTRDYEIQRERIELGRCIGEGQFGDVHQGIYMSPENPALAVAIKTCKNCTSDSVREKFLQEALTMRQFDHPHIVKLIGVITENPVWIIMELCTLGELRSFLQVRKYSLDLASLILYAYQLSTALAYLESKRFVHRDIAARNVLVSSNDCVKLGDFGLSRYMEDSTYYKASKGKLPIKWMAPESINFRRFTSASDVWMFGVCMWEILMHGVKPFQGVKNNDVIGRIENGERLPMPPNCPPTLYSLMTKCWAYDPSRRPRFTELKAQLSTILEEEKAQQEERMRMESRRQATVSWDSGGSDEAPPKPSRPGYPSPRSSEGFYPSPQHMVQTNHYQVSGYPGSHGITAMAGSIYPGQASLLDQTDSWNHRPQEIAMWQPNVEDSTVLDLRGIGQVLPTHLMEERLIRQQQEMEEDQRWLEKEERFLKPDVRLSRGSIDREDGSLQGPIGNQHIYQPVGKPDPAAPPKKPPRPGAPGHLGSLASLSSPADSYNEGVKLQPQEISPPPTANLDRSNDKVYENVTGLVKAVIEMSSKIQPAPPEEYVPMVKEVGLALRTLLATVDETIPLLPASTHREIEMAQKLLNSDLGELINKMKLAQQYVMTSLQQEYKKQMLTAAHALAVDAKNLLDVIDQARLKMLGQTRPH
The depositor's hits bear a star; nt = no result shown; [ ] = remark or other dose.

SMILES	PLK1 kinase inh	E-sel TNF inh	cytoskel mod	PLK1 PBD inh	Rev-RRE block	FAK blocker
CN(C)c1nc(NCc2ccccc2)nc(SCC(=O)Nc2ccccc2)n1	-15	-26	4	-16	8	6
CCOC(=O)C1=C(N)OC2=C(C(=O)CC(C)(C)C2)C1c1ccco1 (stereo unspecified)	-14	-35	-1	12	7	3
C=CCN(C(=O)CCC(=O)O)C1CC(=O)N(c2ccc(OCCC)cc2)C1=O (stereo unspecified)	nt	92*	nt	nt	nt	nt
C=CCc1cccc(/C=N/NC(=O)CCCNc2ccc(C)cc2)c1O	nt	69*	nt	nt	nt	nt
CCOC(=O)C1=C(N)OC(CCl)=C(C#N)C1c1ccsc1 (stereo unspecified)	nt	19	nt	nt	nt	nt
CCn1c(SCC(=O)N2CCCC2)nc2ccccc2c1=O	-2	nt	11	-35	0	0
CC(C)OC(=O)c1ccc(NC(=O)c2ccco2)cc1	18	-2	-21	-44	-3	-2
O=S(=O)(c1ccc2c(c1)OCCO2)N1CCC(n2nnc3cc(F)ccc32)CC1	-3	-13	12	-2	4	2
CCCC(=O)Nc1ccc(Cl)c(NC(=S)NC(=O)c2ccco2)c1	nt	11	nt	nt	nt	nt
COc1ccc(N2CCN(C(=O)CSc3nnc4c(C)cc5cc(C)ccc5n34)CC2)cc1	-1	nt	51*	-27	-3	5
O=C(Nc1cc2c3c(c1)C1CCCC1CN3CC1CCCC21)c1ccccc1 (stereo unspecified)	-8	3	14	-20	10	11
Cc1ccc(-c2ccc(/C=C(\C#N)C(=O)Nc3cc(C)nn3-c3ccccc3)o2)cc1	-9	4	-3	41	103*[fluorescence artefact?]	2
Nc1c(C(=O)NCc2ccc(Cl)cc2)sc2nc3c(c(C(F)(F)F)c12)CCC3	-15	65*	-35	10	12	-1
Cc1ccc(N(CC(=O)NC2CCCC2)C(=O)CCCC(=O)Nc2ccccn2)cc1C	58*	-8	2	-5	-3	5
C(=N\Nc1ncnc2nc[nH]c12)/c1cccs1	nt	9	nt	nt	nt	nt
N#C/C(=C\c1cc(Cl)cc(Cl)c1O)C(=O)NC1CCCCC1	4	100*	16	-105	45*	-4
Nc1ccc(Br)cc1-c1nc2ccccc2[nH]c1=O	nt	100*	nt	nt	nt	nt
C=CCN1C(=O)S/C(=C\c2ccc(N3CCOCC3)cc2C)C1=O	-9	2	-1	-13	39*	-1
COC(=O)c1sc2nc(CN3CCN(c4ccc(OC)cc4)CC3)[nH]c(=O)c2c1C	nt	7	nt	nt	nt	nt
COc1ccc2[nH]c(=O)c(CNc3cccc(C)c3)cc2c1	-4	-9	nt	9	57*	7
O=S(=O)(c1ccc(Br)s1)N1CCN(c2ccccc2)CC1	-14	-4	36*	-28	3	-1
CCCCOc1ccc2ccccc2c1C=O	-15	52*	9	15	11	7
CCCCc1ccc(Nc2ncnc3nc[nH]c23)cc1	32	-1	-13	11	12	13
Cc1ccc(C(=O)NCCn2cc(SCC(=O)Nc3cc(C)on3)c3ccccc32)cc1	62*	nt	nt	-3	6	-9
O=C(c1nc2n(n1)C(c1ccc(Cl)cc1)C=C(c1ccccc1)N2)N1CCOCC1 (stereo unspecified)	-18	2	-2	-21	118*[fluorescence artefact?]	0
SMILES	PLK1 kinase inh	E-sel TNF inh	cytoskel mod	PLK1 PBD inh	Rev-RRE block	FAK blocker
CC1Cc2ccccc2N1C(=O)C1CCCN(S(=O)(=O)c2cccc3cccnc23)C1 (stereo unspecified)	55*	nt	nt	22	10	-1
Cc1ccccc1NC(=O)COC(=O)CCc1ccccc1	nt	-42	nt	nt	nt	nt
CCC(=O)NCc1c(C)c(C)n(Cc2ccccc2)c1-n1cccc1	nt	-11	nt	nt	nt	nt
CCOC(=O)N1CCN(C(=O)c2ccc(Oc3ccc([N+](=O)[O-])cc3)cc2)CC1	nt	62*	nt	nt	nt	nt
COc1cccc(-c2cc3c(=O)n(-c4ccccc4)c(=S)[nH]c3s2)c1	-5	66*	27	-2	-4	-25
Cc1ccccc1-c1nc(CN(C)C(C)c2ccon2)c(C)o1 (stereo unspecified)	nt	3	nt	nt	nt	nt
O=C(/C=C/Nc1cccc(C(F)(F)F)c1)c1ccc(Oc2ncccn2)cc1	-6	64*	4	-11	2	-2
Cc1cccc(C)c1NC(=O)CN(c1ccccn1)S(=O)(=O)c1ccc(F)cc1	nt	-6	nt	nt	nt	nt
O=c1c(O)c(-c2cccs2)oc2ccc(Cl)cc12	-21	-10	4	-210	102*[fluorescence artefact?]	9
COC(=O)[C@@]1(Cc2ccccc2)[C@H]2c3cc(C(=O)N4CCCC4)n(Cc4ccsc4Br)c3C[C@H]2CN1C(=O)c1ccccc1	nt	11	nt	nt	nt	nt
CC1=Nc2ccccc2/C1=C\c1nc(-c2ccccc2)oc1O	-21	nt	15	-27	54*	0
COc1ccc(CNC(=O)COC(=O)C2CCC(C(C)(C)C)CC2)cc1 (stereo unspecified)	nt	-11	nt	nt	nt	nt
CCOC(=O)Cc1nnc(NC(=O)CSc2ccc(Cl)cc2)s1	-10	67*	12	17	3	-2
O=C(Nc1nnc(-c2ccco2)s1)C1CC1	-14	95*	12	-16	9	-2
CN(Cc1ccccc1)c1nc(-c2cccc([N+](=O)[O-])c2)nc2ccccc12	nt	-1	nt	nt	nt	nt
CC(C)n1cc(/C=C2/SC(=O)N(CC(=O)N3CCCC3)C2=O)c2ccccc21	-9	28	9	-1	-5	1
Cc1ccc(/C=C/C(=O)NC2CCCCCCC2)o1	nt	-16	nt	nt	nt	nt
Cn1c(=NC(=O)CCl)sc2ccccc21	-7	18	-8	35	6	-1
CC1CC(Nc2ccccc2)=CC(=O)O1 (stereo unspecified)	-8	44*	10	7	12	-2
COc1ccc(NC2=CC(=O)N(C)C2=O)cc1	nt	-7	nt	nt	nt	nt
CCOC(=O)SC1=N/C(=C\c2ccc(N(C)C)cc2)C(=O)S1	-24	6	-5	-91	101*[fluorescence artefact?]	0
CC1=Nc2ccccc2/C1=C\c1nc(-c2ccc(C(F)(F)F)cc2)oc1O	-27	-2	5	-45	126*[fluorescence artefact?]	5
CCc1ccc(CN(C)C(=O)c2cc(COc3c(F)cccc3F)on2)cc1	nt	83*	nt	nt	nt	nt
CCCCCCOc1ccc(N2C(=O)CC(SC(=NCC)NCC)C2=O)cc1 (stereo unspecified)	nt	5	nt	nt	nt	nt
O=c1c(/C=C(\O)c2ccccc2)nc2ccccc2n1-c1ccccc1	-14	4	-9	3	98*[fluorescence artefact?]	0
CCCCCOC(=O)Cn1c(SCC(=O)Nc2ccccc2)nc2c1c(=O)[nH]c(=O)n2C	9	74*	-30	9	7	-4
